NR2E3 ag-1: activates human NR2E3 receptor. 0.35% of 360,000 active. inhibition of corepressor binding, % at 3.98 µM. Q9Y5X4. AID 602229. CHO-S Gal4-NCOR/VP16-NR2E3 two-hybrid, luciferase;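 active = inhibition above the mean of all tested compounds plus 3 SD, cut at about 70% in these data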;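 also: higher means lower luciferase signal from less NR2E3 corepressor binding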
ADAM17 inh: inhibits human ADAM17; inhibition, % at 6.95 µM; 0.83% of 370,000 active; recombinant ADAM17, EDANS/DABCYL FRET peptide cleavage;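 active = inhibition above the mean of compounds lying between control limits plus 3 SD, set per campaign, cut at about 8.5% in these data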
Target sequence (P78536 215-824 limits assumed): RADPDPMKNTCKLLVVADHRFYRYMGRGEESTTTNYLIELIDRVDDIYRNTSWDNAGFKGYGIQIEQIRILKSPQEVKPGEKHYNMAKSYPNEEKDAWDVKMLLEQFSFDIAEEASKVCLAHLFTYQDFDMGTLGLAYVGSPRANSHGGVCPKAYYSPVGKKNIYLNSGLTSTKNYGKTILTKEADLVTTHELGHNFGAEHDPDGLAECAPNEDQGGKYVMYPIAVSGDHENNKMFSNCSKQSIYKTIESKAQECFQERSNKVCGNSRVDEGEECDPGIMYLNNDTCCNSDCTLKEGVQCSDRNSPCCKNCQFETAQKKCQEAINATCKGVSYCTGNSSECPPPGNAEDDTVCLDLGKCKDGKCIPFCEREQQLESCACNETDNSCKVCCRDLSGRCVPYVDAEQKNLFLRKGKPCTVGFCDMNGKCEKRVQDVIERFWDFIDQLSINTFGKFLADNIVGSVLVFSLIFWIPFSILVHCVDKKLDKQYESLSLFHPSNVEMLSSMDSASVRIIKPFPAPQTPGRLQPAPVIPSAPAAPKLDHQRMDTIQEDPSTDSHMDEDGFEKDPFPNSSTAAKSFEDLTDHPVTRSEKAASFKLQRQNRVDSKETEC
ADAM10 inh: inhibitors of human ADAM10; inhibition, % at 7 µM; 0.62% of 370,000 active; AID 720582; recombinant ADAM10, EDANS/DABCYL FRET peptide cleavage, 3 h; O14672;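 active = inhibition above a per-campaign cutoff equal to the mean of compounds falling between control-based bounds plus 3 SD, cut at about 20% in these data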
proKLK7 act: proKLK7 (human) activation, primary screen; P49862; purified proKLK7, EDANS-DABCYL substrate fluorescence; 100% is mature enzyme control, 0% vehicle; activation, % at 7 µM; 0.9% of 370,000 active; AID 652039;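 active = activation above the mean of all tested compounds plus 3 SD, computed per campaign excluding outliers beyond control limits, cut at about 13% in these data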
GASC-1 inh: blocks human GASC-1 demethylase activity; AID 2099; GST-JMJD2C(1-420) H3K9me3 demethylation, DELFIA europium; Q9H3R0; 0.069% of 330,000 active; inhibition, % at 2.35 µM;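 active = more than half of a compound's replicate wells show inhibition beyond 50%, single wells judged on their own value; inconclusive = some, but no more than half, of replicates pass 50% inhibition; inactive = no replicate passes 50% inhibition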;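 also: signal counts dimethyl H3K9 product captured on neutravidin plate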
NR2E3 ag-2: agonists of human nuclear receptor NR2E3; GST-NR2E3/biotin-RetCOR TR-FRET, 1536-well; inhibition of corepressor binding, % at 4.78 µM; 0.12% of 320,000 active; AID 2300;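 active = percent inhibition above the cutoff of mean plus 3 SD of all tested compounds, set per screening campaign, cut at about 20% in these data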
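system = GST-tagged NR2E3 plus biotinylated RetCOR corepressor | input = 1.35 nM GST-NR2E3 | also added = 7 nM biotin-RetCOR | schedule = 5 h incubation at 4 °C | measured by = TR-FRET with europium anti-GST and streptavidin-D2, 340 nm excitation | read-out = percent loss of FRET ratio relative to control wells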
ADAM10 confirm: confirmation of inhibitors of human ADAM10; ADAM10 QFRET peptide cleavage, EDANS fluorescence; AID 743208; shares compounds with ADAM10 inh; 1% of 2,100 active; inhibition, % at 6.95 µM;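 active = inhibition above about 20% chosen separately for each screening run, limit read from the data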
ADAM17 counter: ADAM17 inhibition, counter-screen for ADAM10 exosite hits; shares compounds with ADAM10 inh; ADAM17 QFRET peptide cleavage, EDANS fluorescence; inhibition, % at 6.95 µM; 0.5% of 2,100 active;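 active = mean triplicate inhibition above the solvent-only control wells' mean plus 3 SD, cut at about 12% in these data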
ADAM10 ctr: counter-screen for ADAM17 exosite inhibitors: inhibitors of human ADAM10; shares compounds with ADAM17 inh; recombinant ADAM10, EDANS/DABCYL FRET peptide cleavage, 3 h; inhibition, % at 6.95 µM; 47% of 2,900 active; AID 743256;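 active = mean inhibition over the triplicate runs exceeds the activity threshold set in the earlier primary screen, cut at about 20% in these data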
ADAM17 confirm: confirmation of inhibitors of human ADAM17; inhibition, % at 6.95 µM; AID 743257; recombinant ADAM17, EDANS/DABCYL QFRET peptide cleavage; shares compounds with ADAM17 inh; 65% of 2,900 active;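 active = mean inhibition across replicates above the hit cutoff set in the primary screen, cut at about 8.5% in these data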
Each line names hits and unclear results; the compound was inactive in the other large screens (follow-up assays come after a bar, where shown). Shown are actives, neighbours in structure and some others; about 2.5% of the full set was active somewhere.

COc1cccc(N=NC2C(=O)N(C(N)=S)N=C2C)c1 (stereo not drawn)	ADAM10 inh 21 | ADAM10 confirm inactive | ADAM17 counter inactive
Cc1cc(NC(=O)CSc2nnc(C)n2C)no1	none
COc1cc(C2C(C(=O)c3cccs3)=C(O)C(=O)N2CCN2CCOCC2)cc(OC)c1OC (stereo not drawn)	none
O=S(=O)(c1ccccc1)N(CC(O)Cn1c2ccccc2c2ccccc21)c1ccccc1 (stereo not drawn)	ADAM17 inh 14.0 | ADAM10 ctr inactive | ADAM17 confirm 17.1
CS(=O)(=O)N(CC(=O)O)c1ccc(C23CC4CC(CC(C4)C2)C3)cc1	none
Cc1ccc(CNC(=O)Cn2ccc3cc(S(=O)(=O)N4CCCCCC4)ccc32)cc1	ADAM17 inh 8.8 | ADAM10 ctr inactive | ADAM17 confirm inactive
O=C(COc1ccccc1Cl)Nc1cnn(Cc2ccccc2)c1	ADAM17 inh 9.4 | ADAM10 ctr inactive | ADAM17 confirm inactive
COCC(C)n1c(SCc2nc(N)nc(Nc3ccccc3C)n2)nc2ccccc2c1=O (stereo not drawn)	none
Cc1ccc(NC(=O)COC(=O)c2cccc(OC(F)F)c2)cc1S(=O)(=O)N1CCCCC1	ADAM17 inh 9.1 | ADAM10 ctr 45.1 | ADAM17 confirm 25.2
COc1cc(NC(=O)Cn2nnc(-c3ccccc3N)n2)cc(OC)c1	ADAM17 inh 9.6 | ADAM10 ctr inactive | ADAM17 confirm inactive
CCN(CC)S(=O)(=O)c1ccc(S(=O)(=O)Nc2ccc3c(c2)oc2ccccc23)cc1	ADAM17 inh 14, ADAM10 inh 32 | ADAM10 confirm inactive | ADAM17 counter inactive | ADAM10 ctr 47 | ADAM17 confirm 25
CCOC(=O)N1CCN(C(=O)C2CC(=O)N(c3ccc(C)cc3)C2)CC1 (stereo not drawn)	none
C=CCN1CCc2c(cc(O)c(O)c2Cl)C(c2ccccc2)C1 (stereo not drawn)	none
CCS(=O)(=O)N1CCN(c2ncnc3sc(C)c(C)c23)CC1	none
COc1ccc(-c2nc(SCC(=O)Nc3nccs3)c(-c3ccc(Cl)cc3)[nH]2)cc1	none
C=CCn1c(N(C)C)nc2c1c(=O)[nH]c(=O)n2C	ADAM17 inh 9.8 | ADAM10 ctr inactive | ADAM17 confirm inactive
CCc1nc2ccc(C(=O)N(C)Cc3ccccc3)cn2c1N(C)Cc1ccc(OC)cc1	none (no result: GASC-1 inh, NR2E3 ag-2)
COCCCN1C(=O)[C@H](CC(=O)N2CCN(C(=O)c3ccco3)CC2)[C@]2(C(=O)OC)CCCCC=C12	none (no result: NR2E3 ag-1, GASC-1 inh, NR2E3 ag-2)
